Compounds with a hit are over-represented: about 2.8% of the library has one in this group of screens.
PTEN del growth: growth suppressors of cells with PTEN tumor suppressor deletion; viability, % at 10 µM; actives 1.2% (n = 140,000); HCT116 PTEN-null viability, CellTiter-Glo, 60 h; stronger effect = lower value;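 active = viability at or below a set limit, 4 SD under the median of all tested compounds, cut at about 3.7% in these data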;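 also: PTEN knockout HCT116 line with beta catenin targeted HCT116 as companion control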
HCT116 bCat-KO: beta-catenin-lacking colon tumor cell growth suppression; viability, % at 10 µM; HCT116 beta-catenin knockout viability, CellTiter-Glo, 60 h; stronger effect = lower value; actives 1.5% (n = 140,000);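 active = viability at or under a set limit, the compound median less 4 SD, cut at about 6% in these data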;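 also: 0% = Hyamine 1622 control at 20 µM and 100% = untreated cell control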
BB579 growth dn: chemicals that inhibit yeast BB579 growth in restrictive medium (lifespan-shortening candidates); inhibition, % at 10 µM; S. cerevisiae BB579 growth, OD615, 48 h; actives 0.51% (n = 140,000);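 active = inhibition above a set limit, 3 SD over the mean compound inhibition, cut at about 44% in these data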
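System: Saccharomyces cerevisiae DeaD strain BB579, replicative lifespan model yeast | Buffer or medium: Restrictive glucose-based CSMM-D medium | Times: 4 h preincubation and 48 h exposure at 30 °C | Detection: OD615 turbidity measurement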
SDO1 yeast rescue: sdo1-depleted yeast growth rescue; S. cerevisiae sdo1-depleted JHY4D growth rescue, OD600 30 h; stronger effect = higher value; pdr5 snq2 efflux-pump mutant strain; z-score at 10 µM; actives 0.21% (n = 140,000); AID 817;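 active = z-score above 3 at both the 24 hr and the 30 hr optical density reads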;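 also: z-score against mean and SD of all compound wells on the same plate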
Yeast lifespan up: extends the lifespan of yeast. S. cerevisiae growth with nicotinamide, OD615; deaD strain in restrictive glucose medium. AID 775. actives 0.68% (n = 130,000). inhibition of the nicotinamide effect, % at 10 µM;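 active = inhibition above a set limit, placed 3 SD over the median of all compounds, cut at about 26% in these data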;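 also: 0% = nicotinamide-treated wells and 100% = cells grown without nicotinamide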
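Material: Modified budding yeast, DeaD strain | Medium: Restrictive glucose medium | Probe or stimulus: 1.5 mM nicotinamide | Dosing: Single dose 10 µM compound, 0.25% DMSO | Times: 48 h at 30 °C | Technique: OD615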
Active calls of the source: *; . = no result shown.

SMILES	PTEN del growth	HCT116 bCat-KO	BB579 growth dn	SDO1 yeast rescue	Yeast lifespan up
CCCNC(=O)OC[C@H]1O[C@H](CCO/N=C(\C)CCN2CCc3nc(-c4ccccc4)c(-c4ccccc4)cc3C2)C=C[C@@H]1Oc1ccc(OC)cc1	66	63	-57	-0.5	32*
CCOC(=O)c1c(C)oc2c1c(C=NCc1ccccn1)c(O)c1ccccc12	5	18	-59	-0.95	31*
CCCCC[C@H](O)/C=C/[C@H]1C=CC(=O)[C@@H]1C/C=C\CCCC(=O)O	77	67	-25	-0.02	-2
CCC(Cc1ccccc1)NC(=O)CSc1ccsc1[N+](=O)[O-] (stereo not drawn)	80	88	-19	-1.4	-7
COCCn1c(SCC(=O)Nc2ccc(C)cc2)nc2c(oc3ccccc32)c1=O	48	45	-36	-0.7	85*
Cc1ccc(-n2c(C)cc(C(=O)COC(=O)c3ccc[nH]c3=O)c2C)cc1	89	97	93*	-0.04	-6
CCc1nc(SCC(=O)c2ccc3c(c2)OCCO3)c2ccccc2n1	72	63	-69	-0.43	147*
O=C1C2C(c3ccccc3)C=CC(c3ccccc3)C2C(=O)N1c1ccccn1 (stereo not drawn)	86	89	-57	-0.74	30*
CC(C)N1C(=O)/C(=C/c2nc3ccccc3c(=O)n2-c2ccccc2)c2ccccc21	2.1*	2.5*	-59	-1.2	33
Cc1ccc(Cn2cnc3ccccc32)cc1	76	74	-3	-0.26	-6
O=C(O)c1cc2c(ccc3ccccc32)oc1=O	110	109	67*	0.88	-11
CC(C)CN=Cc1c(O)c([N+](=O)[O-])cc2oc3c(c12)CCCC3	103	102	68*	0.45	21
Cc1ccc(S(=O)(=O)N(CC(=O)Nc2cccc(N(C)S(C)(=O)=O)c2)c2ccc(Cl)c(Cl)c2)cc1	40	49	-36	-0.44	0
O=C1C(N2CCOCC2)=C(n2nnc3ccccc32)C(=O)c2ccccc21	2.1*	2.0*	20	-3	0
CCNc1nnc(CSc2nc3ccccc3s2)s1	101	86	-16	-0.96	.
CS(=O)(=O)c1ccc(Sc2nc3ccccc3s2)c([N+](=O)[O-])c1	10	7	-16	-1.6	8
C/C(=N\NC(=O)c1cccs1)C(C)(C)C	94	79	-26	0.81	4
CCC(Sc1nc2cc3c(cc2c(=O)n1Cc1ccco1)OCO3)C(=O)Nc1ccccc1OC (stereo not drawn)	20	6	-50	0.47	-4
C=CCn1c(C)cc(C(=O)CSc2nnc3c(Cl)cc(Cl)cn23)c1C	101	98	-23	-0.69	-9
O=C(COc1ccccc1-c1ccccc1)N/N=C/c1cccc2ccccc12	4	4.3*	-31	-0.63	-12
O=c1cc(CSc2nc(NCc3ccccc3)c3ccccc3n2)nc2ccc(Cl)cn12	73	66	-7	-1.9	4
Oc1ccc(C=Nc2ccc(N3CCOCC3)cc2)c(O)c1	107	91	-54	0.31	-13
COc1ccc(O)c(C(=O)c2cc(C#N)c(=O)n(CC3CCCO3)c2)c1 (stereo not drawn)	81	89	-20	-0.69	113*
O=C1c2ccccc2NC(c2ccc(-c3ccc(Br)cc3)o2)N1O (stereo not drawn)	3.4*	4.5*	94*	-1.2	-3
COc1ccccc1-c1cc(C(F)(F)F)nc(S(=O)(=O)CCCC(=O)Nc2cc(C)on2)n1	2.0*	4.0*	-18	-1.6	-13
SMILES	PTEN del growth	HCT116 bCat-KO	BB579 growth dn	SDO1 yeast rescue	Yeast lifespan up
COc1ccc(CC(=O)Nc2cccc(S(=O)(=O)N3CCCCCC3)c2)cc1OC	25	22	-31	0.08	2
O=C(N/N=C/C(Br)=C/c1ccccc1)c1n[nH]c2c1CCC2	1.7*	2.7*	-88	-0.94	-1
CCn1c(C)cs/c1=N\C(=S)Nc1ccccc1C	79	83	-15	-0.79	-7
CCOC(=O)c1c(N2C(=O)Nc3ccccc3N2O)sc2c1CCCC2	88	87	-31	-0.68	30*
Cc1ccc(-n2nc3cc(C)c(NC(=S)NC(=O)/C=C/c4ccco4)cc3n2)cc1	6	5.5*	-23	-0.7	-2
CN1CCN(c2ccccc2NC(=O)c2ccc(-c3ccc(Cl)cc3Cl)o2)CC1	7	5.5*	-10	-2.3	-22
O=C1C(Cl)=C(N2CCN(c3ccccc3[N+](=O)[O-])CC2)C(=O)c2ccccc21	1.2*	0.9*	-14	-0.76	2
COc1ccc2cc(C(=O)N/N=C/c3sc4ccccc4c3O)ccc2c1	4	3.1*	-62	0.27	8
Cc1ccc(OCCN2C(=O)c3ccccc3C2=O)c([N+](=O)[O-])c1	104	96	-18	-0.24	-2
CCCC(=O)NC(c1ccco1)c1cc(Cl)c2cccnc2c1O (stereo not drawn)	7	6.0*	-24	-1.1	-5
O=C(CN1C(=O)CCC1=O)Nc1nc(-c2ccccn2)cs1	107	98	27	1.1	-2
Oc1ccc(Nc2nc(NCC3CCCO3)c3ccccc3n2)cc1 (stereo not drawn)	15	8	-34	-0.6	-5
Cc1[nH]n(-c2ccccc2)c(=O)c1/C=N/Nc1nncc(-c2ccccc2)n1	18	11	98*	2.3	-10
CCOC(=O)c1cnc2ccc(OCC)cc2c1N(C)Cc1ccccc1	61	53	-2	-0.52	-5
O=S(=O)(Nc1nc(CN2CCOCC2)nc2sc3c(c12)CCCC3)c1cc(F)ccc1F	88	82	-39	-0.77	32
O=S(=O)(NCc1ccc2c(c1)OCO2)c1cccc2cccnc12	104	94	-28	0.24	-2
CCc1ccc(OCC(O)CN2CCC(CN3C(=O)c4cccc5cccc(c45)C3=O)CC2)cc1 (stereo not drawn)	1.2*	1.1*	-18	-0.29	3
Cc1cc(C)nc(SCc2cc(=O)c(OC(=O)c3ccc(S(=O)(=O)N4CCCC4)cc3)co2)n1	95	96	-63	0.4	0
O=C(NC(Nc1nc2ccc([N+](=O)[O-])cc2s1)(C(F)(F)F)C(F)(F)F)c1ccccc1Cl	1.4*	1.7*	34	-1.9	6
COc1cc2c3nnc(-c4ccc(F)cc4)c-3cn(Cc3ccc(F)cc3)c2cc1OC	0.8*	0.7*	-16	2.1	-4
CCOC(=O)N/N=C/c1cn(Cc2ccc(Cl)cc2)c2ccccc12	95	91	-6	0.04	3
CCC(=O)N1CCN(CCN=CC2=C(O)CC(c3cccs3)CC2=O)CC1 (stereo not drawn)	91	99	-28	0.31	53*
O=C(c1ccc(N2CCN(S(=O)(=O)c3ccccc3)CC2)c([N+](=O)[O-])c1)N1CCOCC1	81	81	9	1.1	-3
Cc1ccccc1Oc1nc2c(C)cccn2c(=O)c1/C=C(\C#N)C(=O)Nc1c(C)n(C)n(-c2ccccc2)c1=O	86	81	-14	-0.28	0
Cc1ccccc1OCC(=O)N/N=C/c1ccc([N+](=O)[O-])o1	43	38	-17	-0.44	5
